Bioassay records: PubChem BioAssay, The Scripps Research Institute Molecular Screening Center
Hits are enriched below; roughly 1.9% of the tested compounds scored in any of these assays.
M5 antag: blocks acetylcholine activation of human M5 receptor | CHO-hM5 cells, Fluo-8 calcium fluorescence, ACh EC80 | inhibition, % at 3 µM | 0.59% of 360,000 active;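 active means inhibition above a per-plate cutoff, the mean of that plate's test compounds plus 3 SD, cut at about 27% in these data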;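 further: 0% = acetylcholine EC80 with DMSO and 100% = DMSO without agonist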
Target sequence (P08912 whole entry, looked up): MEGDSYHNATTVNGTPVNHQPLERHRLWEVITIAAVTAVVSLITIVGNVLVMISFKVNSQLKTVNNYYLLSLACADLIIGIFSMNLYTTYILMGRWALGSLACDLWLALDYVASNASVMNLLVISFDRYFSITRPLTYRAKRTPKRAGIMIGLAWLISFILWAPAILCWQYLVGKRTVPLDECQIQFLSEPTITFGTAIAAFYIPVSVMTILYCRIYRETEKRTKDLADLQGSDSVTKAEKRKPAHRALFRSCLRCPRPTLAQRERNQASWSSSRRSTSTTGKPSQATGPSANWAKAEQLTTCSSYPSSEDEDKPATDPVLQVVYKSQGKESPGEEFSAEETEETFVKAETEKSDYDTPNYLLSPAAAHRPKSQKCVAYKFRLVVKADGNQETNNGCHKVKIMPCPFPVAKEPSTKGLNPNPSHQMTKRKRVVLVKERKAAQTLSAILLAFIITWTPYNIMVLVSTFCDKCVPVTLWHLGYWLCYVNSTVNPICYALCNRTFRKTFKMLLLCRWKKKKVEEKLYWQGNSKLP
CHRM4 antagonist: CHRM4 antagonism in calcium assay; AID 624125; CHO-hM4 cells, ACh EC80, Fluo-8 calcium fluorescence; 0.73% of 360,000 active; P08173; inhibition, % at 3 µM;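 active means inhibition above its plate's cutoff, the mean inhibition of sample wells plus 3 SD, cut at about 27% in these data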;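 further: 0% = acetylcholine EC80 with DMSO and 100% = DMSO without agonist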
CHRM5 agonist: CHRM5 agonism in calcium assay | P08912 | CHO-K1 hM5 cells, Fluo-8 calcium fluorescence; 0% DMSO wells, 100% maximal acetylcholine response | activation, % at 3 µM | 0.19% of 360,000 active | AID 624037;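 active means activation above the run's mean over test compounds plus 3 SD, cut at about 23% in these data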;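 further: signal is peak over basal fluorescence ratio across the kinetic read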
M5 PAM: potentiates acetylcholine response at human M5 receptor; P08912; CHO-K1 hM5, Fluo-8 calcium, ACh EC20 PAM; 0% = ACh EC20, 100% = ACh EC100; activation, % at 3 µM; 0.3% of 360,000 active; AID 624038;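 active means activation above the run cutoff, the mean activation of all test compounds plus 3 SD, cut at about 18% in these data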
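system = human M5 receptor in CHO-K1 cells | compound = one concentration, 3 µM final (nominal) | schedule = Post-acetylcholine fluorescence recording 140 s | signal = Fluo-8 calcium dye fluorescence, kinetic read | benchmarks = low control EC20 acetylcholine (0%), high control EC100 acetylcholine (100%) | repeats = singlicate, one well per test compound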
CHRM4 PAM: CHRM4 positive allosteric modulation; P08173; CHO-K1 hM4/Gqi5, Fluo-8 calcium fluorescence, ACh EC20; 0% = ACh EC20, 100% = maximal ACh; activation, % at 3 µM; 0.4% of 360,000 active; AID 624126;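 active means activation above its plate's cutoff, the mean activation of sample wells plus 3 SD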
CHRM4 agonist: CHRM4 agonism in calcium assay. P08173. CHO-K1 hM4/Gqi5, Fluo-8 calcium fluorescence; vehicle 0%, full acetylcholine response 100%. activation, % at 3 µM. 0.14% of 360,000 active. AID 624127;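 active means activation above the run mean over all test wells plus 3 SD, cut at about 32% in these data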;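 further: peak over basal fluorescence ratio per well then scaled between controls; 0% = DMSO wells and 100% = acetylcholine at EC100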
Numbers without * were called inactive.

SMILES	M5 antag	CHRM4 antagonist	CHRM5 agonist	M5 PAM	CHRM4 PAM	CHRM4 agonist
COC(=O)c1ccc(/C=C/c2c(-c3ccc(OC)cc3)oc3ccccc23)cc1	-6.4	4.8	3.4	4.5	25.8*	0.9
COc1ccc(-c2csc(N(CCCN(C)C)C(=O)c3ccccc3F)n2)cc1	-5.2	2.6	-6.0	-1.9	4.3	5.1
O=C1OCC(c2ccccc2)=C1c1ccccc1[N+](=O)[O-]	5.3	-9.0	-10.8	1.7	-5.3	0.7
O=C(Nc1cccc(C(F)(F)F)c1)C1CCN(S(=O)(=O)c2ccc(N3CCCC3=O)cc2)CC1	36.9*	22.1	1.9	-13.9	-7.3	17.3
O=C(NCCC1=CCCCC1)C(=O)NCCc1ccc(Cl)cc1	11.6	-8.0	-1.9	-1.1	9.8	1.9
Cc1cc(C(=O)Nc2cccc3ccccc23)n(-c2ccccc2)n1	-3.0	-11.9	-0.2	1.2	1.5	1.9
CCCNc1nc(C)cc(-c2cc(-c3ccccc3)on2)n1	12.0	5.6	-5.5	-1.8	8.2	-1.0
CCOc1cc(N2CCOCC2)c(OCC)cc1NC(=O)c1cc(-c2ccco2)nc2ccccc12	22.3	28.5*	4.3	-13.3	-23.8	17.0
COc1ccc(N2CCN(C(=O)C3(S(=O)(=O)c4ccc(C)cc4)CC3)CC2)cc1	-15.0	-9.5	-0.1	23.2*	-3.9	2.2
CCN1CCN(c2ccc(S(=O)(=O)N3CCOCC3)cc2NC(=O)CCOc2ccccc2)CC1	29.2*	-1.1	-5.0	-9.9	5.4	2.3
Cc1ccc(C(C)(C)C)c(OCCN2CCCC2)c1	14.5	17.3	-5.8	-17.2	-31.5	1.6
Cc1ccc(-c2cc(C(=O)N3CCN(c4ccccc4O)CC3)c3ccccc3n2)cc1	8.9	-6.2	6.3	-16.5	-5.9	8.3
O=C1Nc2ccc(Br)cc2/C1=C/C(=O)c1ccc2c(c1)OCO2	22.3	46.9*	33.8*	4.2	-28.6	5.2
NS(=O)(=O)c1ccc2nc(NC(=O)c3ccncc3)sc2c1	-4.7	3.5	-2.0	-2.9	1.1	0.5
CCOc1ccc(NC(=O)/C(C#N)=C\c2ccc(N3CCCC3)c(C)c2)cc1	49.7*	11.3	40.3*	-13.6	-1.9	9.4
O=C(/C(=C/c1ccc(Cl)cc1)c1nc2ccccc2[nH]1)c1cccs1	19.7	66.4*	-5.9	-23.4	-16.2	3.7
O=C(O)CSc1sc(=S)sc1SCC(=O)O	-4.7	8.4	2.3	1.8	-4.9	-0.1
c1ccc2c(c1)COc1c3cc4c(cc3nn1-2)OCO4	-8.0	-17.1	-0.1	2.5	20.4*	1.6
CC(=O)N(C)c1ccc(NC(=O)Nc2ccc(C)c(C)c2)cc1	29.4*	31.4*	4.1	-18.7	-11.3	19.4
COc1ccc(NC(=O)Nc2ccc3c(c2)C(=O)N([C@H](C)CO)C[C@H](C)[C@@H](CN(C)S(C)(=O)=O)O3)cc1	1.4	-7.6	3.3	2.1	11.2	1.4
O=C(Nc1ccc(F)cc1)Nc1cc(OCC(F)(F)F)cc(OCC(F)(F)F)c1	30.5*	18.9	8.0	-17.7	-12.9	12.1
COc1ccccc1N/C=C/c1onc(C)c1[N+](=O)[O-]	22.9	40.2*	14.6	-12.9	-0.7	2.2
COc1ccccc1NC(=O)COc1ccc(/C=N/NC(=O)CSCc2ccc(Cl)cc2)cc1	4.5	-3.5	-2.6	-4.5	11.9	0.7
O=C(NCc1ccccc1)c1ccc(C2SCC(=O)N2Cc2ccccc2)cc1 (stereo not drawn)	0.7	33.6*	-5.2	-23.3	-19.1	7.0
COc1cccc(Nc2nc(C(N)Cc3ccc(F)cc3)cs2)n1 (stereo not drawn)	1.7	13.8	11.1	4.4	6.2	35.1*
c1ccc2c(c1)nc1n2CC2CON(C3CCCCC3)C12 (stereo not drawn)	0.4	-8.0	0.3	11.1	24.9*	0.2
